Source: ChEMBL document CHEMBL5236607, “Membrane-Active Cyclic Amphiphilic Peptides: Broad-Spectrum Antibacterial Activity Alone and in Combination with Antibiotics” (J Med Chem, 2022)
Calls of active or inactive are those of the source. No cut-off for these calls is given here. Peptide text beside a SMILES is read from it.

Columns and labels:
[1] = Therapeutic index, ratio of HC50 for human RBC to MIC for methicillin resistant Staphylococcus aureus ATCC BAA-1556
Method in brief: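 Human RBCs washed in PBS pH 7.4 and mixed 1:1 with two-fold peptide dilutions (4% v/v suspension), 2 h at 37 °C. Hemoglobin in supernatant read at 567 nm against PBS (0%) and 1% Triton X-100 (100%). HC50 is the concentration giving 50% hemolysis. Index is HC50 divided by MIC against MRSA.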

Pseudomonas aeruginosa [2] = experiment: Synergistic antibacterial activity against Pseudomonas aeruginosa ATCC […] incubated for 24 hrs in presence of levofloxacin by checkerboard assay; type: functional
Klebsiella pneumoniae [3] = experiment: Synergistic antibacterial activity against Klebsiella pneumoniae ATCC BAA-1705 incubated for 24 hrs in presence of polymyxin B by checkerboard assay; type: functional
Pseudomonas aeruginosa [4] = experiment: Synergistic antibacterial activity against Pseudomonas aeruginosa ATCC […] incubated for 24 hrs in presence of meropenem by checkerboard assay; type: functional
Pseudomonas aeruginosa [5] = experiment: Synergistic antibacterial activity against Pseudomonas aeruginosa ATCC […] assessed as fractional inhibitory concentration incubated for 24 hrs in presence of tetracycline by checkerboard assay; type: functional
Pseudomonas aeruginosa [6] = experiment: Synergistic antibacterial activity against Pseudomonas aeruginosa ATCC […] assessed as fractional inhibitory concentration index incubated for 24 hrs in presence of tetracycline by checkerboard assay; type: functional
Escherichia coli [7] = experiment: Synergistic antibacterial activity against Escherichia coli ATCC 25922 assessed as fractional inhibitory concentration index incubated for 24 hrs in presence of tetracycline by checkerboard assay; type: functional
Method in brief: (§1)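 Checkerboard assay in MH broth. Inoculum from an LB overnight culture set to 0.5 McFarland and diluted 1/150. […] Each agent was also titrated alone. Incubation 24 h at 37 °C. FIC = combination MIC/individual MIC; FICI = sum of the FICs. Triplicate.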

Pseudomonas aeruginosa [8] = experiment: Synergistic antibacterial activity against Pseudomonas aeruginosa ATCC […] assessed as fractional inhibitory concentration index incubated for 24 hrs in presence of clindamycin by checkerboard assay; type: functional
Method in brief: (§2)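 Checkerboard assay. Inoculum from an LB overnight culture at 0.5 McFarland, diluted 1/150 in MH media. […] Incubated 37 °C for 24 h. FICI = MIC combination/MIC alone summed over both agents. Triplicate.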

Escherichia coli [9] = experiment: Synergistic antibacterial activity against Escherichia coli ATCC 25922 assessed as fractional inhibitory concentration index incubated for 24 hrs in presence of clindamycin by checkerboard assay; type: functional; method in brief: as §1
Pseudomonas aeruginosa [10] = experiment: Synergistic antibacterial activity against Pseudomonas aeruginosa ATCC […] fractional inhibitory concentration index incubated for 24 hrs in presence of kanamycin by checkerboard assay; type: functional
Escherichia coli [11] = experiment: Synergistic antibacterial activity against Escherichia coli ATCC 25922 fractional inhibitory concentration index incubated for 24 hrs in presence of kanamycin by checkerboard assay; type: functional; method in brief: as §1
Klebsiella pneumoniae [12] = experiment: Synergistic antibacterial activity against Klebsiella pneumoniae ATCC BAA-1705 fractional inhibitory concentration index incubated for 24 hrs in presence of kanamycin by checkerboard assay; type: functional; method in brief: as §1
Klebsiella pneumoniae [13] = experiment: Synergistic antibacterial activity against Klebsiella pneumoniae ATCC BAA-1705 fractional inhibitory concentration index incubated for 24 hrs in presence of levofloxacin by checkerboard assay; type: functional; method in brief: as §1
Pseudomonas aeruginosa [14] = experiment: Synergistic antibacterial activity against Pseudomonas aeruginosa ATCC […] fractional inhibitory concentration index incubated for 24 hrs in presence of Ciprofloxacin by checkerboard assay; type: functional
Pseudomonas aeruginosa [15] = experiment: Synergistic antibacterial activity against Pseudomonas aeruginosa ATCC […] fractional inhibitory concentration index incubated for 24 hrs in presence of metronidazole by checkerboard assay; type: functional
Klebsiella pneumoniae [16] = experiment: Synergistic antibacterial activity against Klebsiella pneumoniae ATCC BAA-1705 fractional inhibitory concentration index incubated for 24 hrs in presence of vancomycin by checkerboard assay; type: functional; method in brief: as §2
Klebsiella pneumoniae [17] = experiment: Synergistic antibacterial activity against Klebsiella pneumoniae ATCC BAA-1705 fractional inhibitory concentration index incubated for 24 hrs in presence of daptomycin by checkerboard assay; type: functional; method in brief: as §1
Escherichia coli [18] = experiment: Synergistic antibacterial activity against Escherichia coli ATCC 25922 assessed as fractional inhibitory concentration incubated for 24 hrs in presence of tetracycline by checkerboard assay; type: functional; method in brief: as §1
Klebsiella pneumoniae [19] = experiment: Synergistic antibacterial activity against Klebsiella pneumoniae ATCC BAA-1705 assessed as fractional inhibitory concentration incubated for 24 hrs in presence of tetracycline by checkerboard assay; type: functional; method in brief: as §1
Staphylococcus aureus [20] = experiment: Synergistic antibacterial activity against methicillin resistant Staphylococcus aureus ATCC BAA-1556 assessed as fractional inhibitory concentration incubated for 24 hrs in presence of clindamycin by checkerboard assay; type: functional; method in brief: as §2
Pseudomonas aeruginosa [21] = experiment: Synergistic antibacterial activity against Pseudomonas aeruginosa ATCC […] assessed as fractional inhibitory concentration incubated for 24 hrs in presence of clindamycin by checkerboard assay; type: functional
Escherichia coli [22] = experiment: Synergistic antibacterial activity against Escherichia coli ATCC 25922 assessed as fractional inhibitory concentration incubated for 24 hrs in presence of clindamycin by checkerboard assay; type: functional; method in brief: as §1
Klebsiella pneumoniae [23] = experiment: Synergistic antibacterial activity against Klebsiella pneumoniae ATCC BAA-1705 fractional inhibitory concentration incubated for 24 hrs in presence of clindamycin by checkerboard assay; type: functional; method in brief: as §1
Escherichia coli [24] = experiment: Synergistic antibacterial activity against Escherichia coli ATCC 25922 fractional inhibitory concentration incubated for 24 hrs in presence of kanamycin by checkerboard assay; type: functional; method in brief: as §1
Pseudomonas aeruginosa [25] = experiment: Synergistic antibacterial activity against Pseudomonas aeruginosa ATCC […] fractional inhibitory concentration incubated for 24 hrs in presence of levofloxacin by checkerboard assay; type: functional
Klebsiella pneumoniae [26] = experiment: Synergistic antibacterial activity against Klebsiella pneumoniae ATCC BAA-1705 fractional inhibitory concentration incubated for 24 hrs in presence of levofloxacin by checkerboard assay; type: functional; method in brief: as §1
Klebsiella pneumoniae [27] = experiment: Synergistic antibacterial activity against Klebsiella pneumoniae ATCC BAA-1705 fractional inhibitory concentration incubated for 24 hrs in presence of Ciprofloxacin by checkerboard assay; type: functional; method in brief: as §1
Klebsiella pneumoniae [28] = experiment: Synergistic antibacterial activity against Klebsiella pneumoniae ATCC BAA-1705 fractional inhibitory concentration incubated for 24 hrs in presence of polymyxin B by checkerboard assay; type: functional; method in brief: as §1
Klebsiella pneumoniae [29] = experiment: Synergistic antibacterial activity against Klebsiella pneumoniae ATCC BAA-1705 fractional inhibitory concentration incubated for 24 hrs in presence of metronidazole by checkerboard assay; type: functional; method in brief: as §2
Pseudomonas aeruginosa [30] = experiment: Synergistic antibacterial activity against Pseudomonas aeruginosa ATCC […] fractional inhibitory concentration incubated for 24 hrs in presence of vancomycin by checkerboard assay; type: functional
Klebsiella pneumoniae [31] = experiment: Synergistic antibacterial activity against Klebsiella pneumoniae ATCC BAA-1705 fractional inhibitory concentration incubated for 24 hrs in presence of vancomycin by checkerboard assay; type: functional; method in brief: as §1
Pseudomonas aeruginosa [32] = experiment: Synergistic antibacterial activity against Pseudomonas aeruginosa ATCC […] fractional inhibitory concentration incubated for 24 hrs in presence of daptomycin by checkerboard assay; type: functional
Escherichia coli [33] = experiment: Induction of resistance development in Escherichia coli ATCC BAA-2452 assessed as increase in MIC by microtiter plate reader assay; type: functional, organism-based
Method in brief: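 Serial passage resistance assay with 2-fold microdilution MICs in 96-well plates. Each passage takes the well with the highest concentration still permitting growth, adjusts it to 0.5 McFarland, and dilutes it to a final 5 × 10^5 CFU/mL for the next passage. Eighteen passages; MIC recorded at each. Triplicate.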

Staphylococcus aureus [34] = experiment: Synergistic antibacterial activity against methicillin resistant Staphylococcus aureus ATCC BAA-1556 fractional inhibitory concentration incubated for 24 hrs in presence of Ciprofloxacin by checkerboard assay; type: functional; method in brief: as §2

Row | SMILES | TI [1] | MIC (Pseudomonas aeruginosa [2]) [µg/mL] | MIC (Klebsiella pneumoniae [3]) [µg/mL] | MIC (Pseudomonas aeruginosa [4]) [µg/mL] | FIC (Pseudomonas aeruginosa [5]) | fractional inhibitory concentration index (FICI) (Pseudomonas aeruginosa [6]) | fractional inhibitory concentration index (FICI) (Escherichia coli [7]) | fractional inhibitory concentration index (FICI) (Pseudomonas aeruginosa [8]) | fractional inhibitory concentration index (FICI) (Escherichia coli [9]) | fractional inhibitory concentration index (FICI) (Pseudomonas aeruginosa [10]) | fractional inhibitory concentration index (FICI) (Escherichia coli [11]) | fractional inhibitory concentration index (FICI) (Klebsiella pneumoniae [12]) | fractional inhibitory concentration index (FICI) (Klebsiella pneumoniae [13]) | fractional inhibitory concentration index (FICI) (Pseudomonas aeruginosa [14]) | fractional inhibitory concentration index (FICI) (Pseudomonas aeruginosa [15]) | fractional inhibitory concentration index (FICI) (Klebsiella pneumoniae [16]) | fractional inhibitory concentration index (FICI) (Klebsiella pneumoniae [17]) | FIC (Escherichia coli [18]) | FIC (Klebsiella pneumoniae [19]) | FIC (Staphylococcus aureus [20]) | also measured
1 | N=C(N)NCCC[C@@H]1NC(=O)[C@H](CCCNC(=N)N)NC(=O)[C@H](CCCNC(=N)N)NC(=O)[C@H](Cc2c[nH]c3ccccc23)NC(=O)[C@H](Cc2c[nH]c3ccccc23)NC(=O)[C@H](Cc2c[nH]c3ccccc23)NC(=O)[C@H](Cc2c[nH]c3ccccc23)NC(=O)[C@H](CCCNC(=N)N)NC(=O)[C@H](CCCNC(=N)N)NC1=O | 85 | 0.125 | 0.125 | 0.125 | 0.125 | 0.375 | 0.375 | 0.266 | 0.313 | 0.281 | 0.5 | 0.375 | 0.375 | 0.5 | 0.5 | 0.563 | 0.516 | 0.125 | 0.125 | 0.249 | FIC (Pseudomonas aeruginosa [21]): 0.016; FIC (Escherichia coli [22]): 0.063; FIC (Klebsiella pneumoniae [23]): 0.0039; FIC (Escherichia coli [24]): 0.25; FIC (Pseudomonas aeruginosa [25]): 0.125; FIC (Klebsiella pneumoniae [26]): 0.125; FIC (Klebsiella pneumoniae [27]): 0.0625; FIC (Klebsiella pneumoniae [28]): 0.125; FIC (Klebsiella pneumoniae [29]): 0.0313; FIC (Pseudomonas aeruginosa [30]): 0.063; FIC (Klebsiella pneumoniae [31]): 0.0625; FIC (Pseudomonas aeruginosa [32]): 0.063; Activity (Escherichia coli [33]): inactive
2 | N=C(N)NCCC[C@@H]1NC(=O)[C@H](CCCNC(=N)N)NC(=O)[C@H](CCCNC(=N)N)NC(=O)[C@H](CCCNC(=N)N)NC(=O)[C@H](Cc2c[nH]c3ccccc23)NC(=O)[C@H](Cc2c[nH]c3ccccc23)NC(=O)[C@H](Cc2c[nH]c3ccccc23)NC(=O)[C@H](Cc2c[nH]c3ccccc23)NC(=O)[C@H](CCCNC(=N)N)NC(=O)[C@H](CCCNC(=N)N)NC1=O (cyclo(RRRRRRWWWW)) | 33.1 | 0.125 | 0.031 | 0.25 | 0.25 | 0.5 | 0.313 | 0.516 | 0.313 | 0.266 | 0.375 | 0.5 | 0.375 | 0.5 | 0.375 | 0.313 | 0.375 | 0.063 | 0.125 | 0.248 | FIC (Pseudomonas aeruginosa [21]): 0.016; FIC (Escherichia coli [22]): 0.063; FIC (Klebsiella pneumoniae [23]): 0.016; FIC (Escherichia coli [24]): 0.125; FIC (Pseudomonas aeruginosa [25]): 0.125; FIC (Klebsiella pneumoniae [26]): 0.125; FIC (Staphylococcus aureus [34]): 0.25; FIC (Klebsiella pneumoniae [27]): 0.0625; FIC (Klebsiella pneumoniae [28]): 0.031; FIC (Klebsiella pneumoniae [29]): 0.063; FIC (Pseudomonas aeruginosa [30]): 0.0313; FIC (Klebsiella pneumoniae [31]): 0.0625; FIC (Pseudomonas aeruginosa [32]): 0.0156
